Measured values from ChEMBL document CHEMBL1799948, “Side chain SAR of bicyclic β-lactamase inhibitors (BLIs). 2. N-Alkylated and open chain analogs of MK-8712” (Bioorg Med Chem Lett, 2011).
pIC50: −log10 of the molar value.

What was measured:
[1] = target: Beta-lactamase (Pseudomonas aeruginosa (strain ATCC 15692 / PAO1 / 1C / PRS 101 / LMG12228)) (UniProt P24735); assay: Inhibition of AmpC in Pseudomonas aeruginosa CL5701 assessed as concentration required to reduce the imipenen MIC from 32 ug/ml to 4 ug/ml by in vitro synergy assay
[2] = target: Beta-lactamase (Pseudomonas aeruginosa (strain ATCC 15692 / PAO1 / 1C / PRS 101 / LMG12228), UniProt P24735); assay: Inhibition of Pseudomonas aeruginosa CL5701 AmpC by spectrophotometric assay
How it was run: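 AmpC from Pseudomonas aeruginosa, in 100 mM KH₂PO₄ buffer pH 7 with 0.005% BSA. Inhibitor serially diluted from DMSO and preincubated with enzyme 40 min at room temperature. Nitrocefin then added for a further 40 min. Quenched with 2.5 N acetic acid, absorbance read at 492 nm. IC₅₀ taken from semi-log plots of inhibition versus inhibitor concentration.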

Sequence of Beta-lactamase (P24735 whole entry): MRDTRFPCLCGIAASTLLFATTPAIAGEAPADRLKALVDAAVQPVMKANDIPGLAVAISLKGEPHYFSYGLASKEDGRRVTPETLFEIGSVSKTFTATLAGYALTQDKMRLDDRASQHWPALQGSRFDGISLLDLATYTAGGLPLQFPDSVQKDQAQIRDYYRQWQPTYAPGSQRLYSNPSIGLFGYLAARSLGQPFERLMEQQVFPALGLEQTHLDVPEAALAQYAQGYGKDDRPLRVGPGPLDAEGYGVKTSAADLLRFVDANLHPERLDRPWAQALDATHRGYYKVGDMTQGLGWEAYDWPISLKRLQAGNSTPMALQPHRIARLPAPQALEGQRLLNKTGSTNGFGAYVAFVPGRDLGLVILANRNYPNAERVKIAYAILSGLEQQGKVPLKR
Sequence of Beta-lactamase (Pseudomonas aeruginosa (strain ATCC 15692 / PAO1 / 1C / PRS 101 / LMG12228)) (P24735 27-397 limits assumed): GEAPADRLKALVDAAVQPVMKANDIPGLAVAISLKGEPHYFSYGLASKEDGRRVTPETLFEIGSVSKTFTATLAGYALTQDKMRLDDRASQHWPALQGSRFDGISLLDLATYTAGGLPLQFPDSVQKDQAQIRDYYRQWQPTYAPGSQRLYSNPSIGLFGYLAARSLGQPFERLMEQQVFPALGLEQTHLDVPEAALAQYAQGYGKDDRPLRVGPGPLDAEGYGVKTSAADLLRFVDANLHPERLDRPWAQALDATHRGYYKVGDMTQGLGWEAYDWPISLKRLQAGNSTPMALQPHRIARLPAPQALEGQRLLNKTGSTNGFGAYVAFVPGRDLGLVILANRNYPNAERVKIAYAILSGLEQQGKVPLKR

Row | Compound | Activity [1] | pIC50 [2]
1 | CNCCCCNC(=O)N1CC[C@@H]2[C@H]1C(=O)N2S(=O)(=O)O | 25 µM | 5.46
2 | NCCN1CCC[C@H](NC(=O)N2CC[C@@H]3[C@H]2C(=O)N3S(=O)(=O)O)CC1 | 25 µM | 6.22
3 | CN(C)CCCNC(=O)N1CC[C@@H]2[C@H]1C(=O)N2S(=O)(=O)O | 25 µM | 5.68
4 | O=C1[C@H]2NCC[C@H]2N1S(=O)(=O)O | > 100 µM | < 3.60
5 | CNCCCNC(=O)N1CC[C@@H]2[C@H]1C(=O)N2S(=O)(=O)O | 50 µM | 5.28
6 | CN1CCC[C@H](NC(=O)N2CC[C@@H]3[C@H]2C(=O)N3S(=O)(=O)O)CC1 | 25 µM | 5.59
7 | O=C(N[C@H]1CCCN(CCO)CC1)N1CC[C@@H]2[C@H]1C(=O)N2S(=O)(=O)O | 25 µM | 6.05
8 | CC(C)NC(=O)N1CC[C@@H]2[C@H]1C(=O)N2S(=O)(=O)O | > 100 µM | 5.74
9 | CN(C)CCN1CCC[C@H](NC(=O)N2CC[C@@H]3[C@H]2C(=O)N3S(=O)(=O)O)CC1 | 100 µM | 6.05
10 | O=C(N[C@H]1CCCN(CCCO)CC1)N1CC[C@@H]2[C@H]1C(=O)N2S(=O)(=O)O | 50 µM | 5.96
11 | CN(C)CCCCNC(=O)N1CC[C@@H]2[C@H]1C(=O)N2S(=O)(=O)O | 25 µM | 5.80
12 | CN(C)CCCCCNC(=O)N1CC[C@@H]2[C@H]1C(=O)N2S(=O)(=O)O | 100 µM | 5.72
13 | C[N+]1(C)CCC[C@H](NC(=O)N2CC[C@@H]3[C@H]2C(=O)N3S(=O)(=O)[O-])CC1 | 50 µM | 5.82
14 | NC(=O)N1CC[C@@H]2[C@H]1C(=O)N2S(=O)(=O)O | > 100 µM | 4.80
